Publication PMC7423752 (Acta biomaterialia, 2020)

Key:
PSMA [1] = conditions: cited from earlier work
PSMA [2] = conditions: read-out: Kd to PSMA; cited from earlier work
[3] = tested on: PSMA-positive prostate cancer C4–2 cells; assay: Cellular uptake of the micelle in cell monolayers; format: cell-based; conditions: 0.5 and 1 h incubation
Outline: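 C4–2 cells seeded at 2×10^5 per well 24 h ahead. They were exposed at 37°C for 0.5 and 1 h to micelles with or without the PSMA ligand, or to free test compound. Cells were then PBS-washed and RIPA-lysed. Part of the lysate went to BCA protein assay; the rest was treated with 4N NaOH (RT, 1 h), neutralised with phosphate buffer and DCM-extracted. Uptake was normalised to total protein; mean ± SD, n = 3.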

[4] = cited from earlier work

| SMILES | IC50 (PSMA [1]; read-out: IC50 towards PSMA) [nM] | Ki (PSMA [1]; read-out: Ki towards PSMA) [nM] | Kd (PSMA [2]) [nM] | cellular uptake, rank among groups [3] | water solubility [4] |
| --- | --- | --- | --- | --- | --- |
| O=C(O)CCC(NC(=O)NC(CCC(=O)O)C(=O)O)C(=O)O (centres unmarked) [DUPA, 2-[3-(1,3-dicarboxypropyl)ureido]pentanedioic acid] | 47 | 8 | 14 |  |  |
| CO[C@H]1C(=O)[C@]2(C)[C@@H](OC)C[C@H]3OC[C@@]3(OC(C)=O)[C@H]2[C@H](OC(=O)c2ccccc2)[C@]2(O)C[C@H](OC(=O)[C@H](O)[C@@H](NC(=O)OC(C)(C)C)c3ccccc3)C(C)=C1C2(C)C [cabazitaxel, Cabazitaxel] |  |  |  | lowest uptake | very low |
